Assay results published in ChEMBL document CHEMBL4014309, “Development of an Acrylate Derivative Targeting the NLRP3 Inflammasome for the Treatment of Inflammatory Bowel Disease” (J Med Chem, 2017).
The source made the active and inactive calls. The calls are words filed in the database; no cut-off is given here.

Assays:
Rattus norvegicus = assay: Antiinflammatory activity in DNBS-induced Sprague-Dawley rat colitis model assessed as reduction in DNBS-induced spleen weight increase by measuring increase in spleen weight at 50 mg/kg/day, ig administered as suspension in olive oil for 6 days simulatneously with 6 days of DNBS-challenge measured daily during compound dosing (reference value: 39.3%); format: functional; set-up: scale not given: the % may be the effect or the level left
Method in brief: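 Spleen weight was used as an index of systemic inflammation. Rats had intrarectal DNBS (15 mg/0.25 mL 50% ethanol) and 6 days of intragastric dosing: 1 mg/kg/day in 1% methylcellulose, or 12.5–50 mg/kg/day in 0.2 mL olive oil. The spleen was weighed at sacrifice and expressed as percent increase versus control, n = 10.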

[1] = molecular target: NACHT, LRR and PYD domains-containing protein 3 (Mus musculus) (UniProt Q8R4B8); assay: Inhibition of NLRP3 inflammasome in LPS-primed C57BL/6 mouse bone marrow derived macrophages assessed as reduction in nigericin-induced pyroptosis at 10 to 100 uM preincubated for 1 hr followed by stimulation with ATP measured after 30 mins by LDH release assay
NACHT, LRR and PYD domains-containing protein 3 (Mus musculus), sequence (Q8R4B8 whole entry, the tested form may be a part): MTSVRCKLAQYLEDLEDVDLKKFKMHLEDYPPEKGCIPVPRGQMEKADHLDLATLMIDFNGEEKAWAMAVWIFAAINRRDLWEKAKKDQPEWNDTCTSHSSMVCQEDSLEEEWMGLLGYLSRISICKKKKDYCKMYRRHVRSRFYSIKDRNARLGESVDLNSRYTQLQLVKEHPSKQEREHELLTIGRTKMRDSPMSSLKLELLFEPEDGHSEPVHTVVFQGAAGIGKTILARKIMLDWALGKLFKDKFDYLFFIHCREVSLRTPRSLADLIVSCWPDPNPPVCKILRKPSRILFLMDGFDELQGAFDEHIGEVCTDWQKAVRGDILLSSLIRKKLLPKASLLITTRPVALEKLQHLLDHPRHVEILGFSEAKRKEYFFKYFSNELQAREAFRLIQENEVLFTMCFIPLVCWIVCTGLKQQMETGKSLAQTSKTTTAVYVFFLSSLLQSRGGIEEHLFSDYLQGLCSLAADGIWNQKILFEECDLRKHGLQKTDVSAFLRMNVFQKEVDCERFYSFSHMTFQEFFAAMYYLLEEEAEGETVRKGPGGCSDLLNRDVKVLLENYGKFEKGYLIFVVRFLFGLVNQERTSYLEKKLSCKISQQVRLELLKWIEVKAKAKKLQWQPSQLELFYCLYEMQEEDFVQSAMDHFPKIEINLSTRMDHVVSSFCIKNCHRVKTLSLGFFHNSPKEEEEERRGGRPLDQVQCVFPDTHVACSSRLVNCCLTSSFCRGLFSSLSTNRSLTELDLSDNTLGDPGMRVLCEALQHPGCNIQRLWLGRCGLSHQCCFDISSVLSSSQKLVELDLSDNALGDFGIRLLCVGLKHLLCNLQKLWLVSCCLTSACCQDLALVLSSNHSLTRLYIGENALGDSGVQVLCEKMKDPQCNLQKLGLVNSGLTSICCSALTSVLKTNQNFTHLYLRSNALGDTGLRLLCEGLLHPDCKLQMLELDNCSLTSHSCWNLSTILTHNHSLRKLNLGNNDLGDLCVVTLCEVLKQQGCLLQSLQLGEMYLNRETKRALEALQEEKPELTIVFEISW
Method in brief: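 Bone marrow macrophages from C57BL/6 mice, differentiated with 20% L-cell medium, primed with LPS (1 µg/mL, 3 h). Test agent or vehicle was added for 1 h, then ATP (5 mM, 30 min) or nigericin (10 µM, 30 min). IL-1β in the medium was measured by ELISA. LDH in the medium was measured colorimetrically as % of total cellular LDH.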

[2] = molecular target: NACHT, LRR and PYD domains-containing protein 3 (Homo sapiens) (UniProt Q96P20); assay: Inhibition of recombinant human NLRP3 ATPase assessed as hydrolysis of ATP at 100 uM preincubated for 15 mins followed by addition of ATP measured after 40 mins by ADP-Glo assay
NACHT, LRR and PYD domains-containing protein 3 (Homo sapiens), sequence (Q96P20 whole entry, the tested form may be a part): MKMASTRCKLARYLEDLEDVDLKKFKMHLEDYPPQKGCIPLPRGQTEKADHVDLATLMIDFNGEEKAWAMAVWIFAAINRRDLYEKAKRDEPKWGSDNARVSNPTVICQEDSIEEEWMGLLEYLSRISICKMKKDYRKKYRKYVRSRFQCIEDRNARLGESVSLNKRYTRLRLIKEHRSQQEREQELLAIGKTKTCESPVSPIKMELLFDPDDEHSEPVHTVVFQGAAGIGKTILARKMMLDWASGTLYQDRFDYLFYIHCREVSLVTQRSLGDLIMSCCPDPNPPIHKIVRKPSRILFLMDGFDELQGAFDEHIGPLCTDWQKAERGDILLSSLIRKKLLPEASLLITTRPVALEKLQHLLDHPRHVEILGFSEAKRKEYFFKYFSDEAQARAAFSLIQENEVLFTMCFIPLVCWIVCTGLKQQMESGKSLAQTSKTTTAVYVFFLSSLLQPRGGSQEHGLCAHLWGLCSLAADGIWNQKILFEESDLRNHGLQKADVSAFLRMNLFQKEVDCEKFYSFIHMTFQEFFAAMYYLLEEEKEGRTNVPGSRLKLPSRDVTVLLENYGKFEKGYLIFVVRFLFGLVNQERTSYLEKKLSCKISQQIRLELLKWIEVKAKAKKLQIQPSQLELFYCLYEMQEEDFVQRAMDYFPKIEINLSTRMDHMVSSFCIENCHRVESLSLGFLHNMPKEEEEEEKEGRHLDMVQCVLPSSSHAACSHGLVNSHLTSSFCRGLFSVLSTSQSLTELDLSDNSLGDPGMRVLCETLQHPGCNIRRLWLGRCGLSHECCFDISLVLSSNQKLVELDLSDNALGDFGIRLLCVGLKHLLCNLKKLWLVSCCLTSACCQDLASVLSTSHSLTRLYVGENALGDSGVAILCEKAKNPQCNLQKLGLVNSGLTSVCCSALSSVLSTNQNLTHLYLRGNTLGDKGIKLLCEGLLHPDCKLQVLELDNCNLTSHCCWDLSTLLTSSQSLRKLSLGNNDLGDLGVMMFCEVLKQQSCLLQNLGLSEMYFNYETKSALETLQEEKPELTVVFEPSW
Method in brief: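 Human recombinant NLRP3 (0.105 µg) in 20 mM Tris-HCl pH 7.8, 133 mM NaCl, 20 mM MgCl2, 3 mM KCl, 0.56 mM EDTA, 0.5% DMSO. Compound (100 or 50 µM) was preincubated 15 min at 37 °C, then ATP (250 µM) was added for 40 min at 37 °C. ADP was read by ADP-Glo luminescence. Result is % inhibition vs vehicle; mean ± SEM, ≥3 experiments.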

[3] = Cysteamine reactivity of the compound in PBS assessed as second order rate constant for free cysteamine release at 250 uM and pH 7.4 after 90 mins by DTNB reagent based RP-UHPLC analysis
Method in brief: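 Compound (250 µM) was mixed with equimolar cysteamine in pH 7.4 PBS containing 12.5% CH3CN at 37 °C. Free cysteamine was tracked with DTNB at several time points over 90 min. Second-order k2 came from 1/[CAM] = 1/[CAM]0 + kt, using 3–10 points per plot; mean ± SEM of ≥3 experiments.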

inhibition [1]: Active | inhibition [2]: 52%
SMILES: C=C(Cc1ccccc1Cl)C(=O)OCC
Activity (Rattus norvegicus): 4.8% | Drug metabolism [3]: Metabolite not detected
